From ChEMBL document CHEMBL4699593, “Identification of 2,4-Disubstituted Imidazopyridines as Hemozoin Formation Inhibitors with Fast-Killing Kinetics and In Vivo Efficacy in the Plasmodium falciparum NSG Mouse Model” (J Med Chem, 2020)
≈ marks a conversion by molar mass, not a printed value. Calls of active or inactive are those of the source. The calls are words filed in the database; no cut-off is given here.

Legend:
[1] = Aqueous solubility of compound in phosphate buffer saline at pH 6.5 incubated for 20 hrs under shaking condition by shake-flask method based HPLC-DAD analysis; type: physicochemical; conditions: phosphate buffered saline
Outline: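 Equilibrium aqueous solubility was measured at pH 6.5 using a miniaturized shake-flask method.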

[2] = target: Voltage-gated inwardly rectifying potassium channel KCNH2 (Homo sapiens, UniProt Q12809); test: Inhibition of human ERG by patch clamp method
Sequence of Voltage-gated inwardly rectifying potassium channel KCNH2 (Q12809 whole entry): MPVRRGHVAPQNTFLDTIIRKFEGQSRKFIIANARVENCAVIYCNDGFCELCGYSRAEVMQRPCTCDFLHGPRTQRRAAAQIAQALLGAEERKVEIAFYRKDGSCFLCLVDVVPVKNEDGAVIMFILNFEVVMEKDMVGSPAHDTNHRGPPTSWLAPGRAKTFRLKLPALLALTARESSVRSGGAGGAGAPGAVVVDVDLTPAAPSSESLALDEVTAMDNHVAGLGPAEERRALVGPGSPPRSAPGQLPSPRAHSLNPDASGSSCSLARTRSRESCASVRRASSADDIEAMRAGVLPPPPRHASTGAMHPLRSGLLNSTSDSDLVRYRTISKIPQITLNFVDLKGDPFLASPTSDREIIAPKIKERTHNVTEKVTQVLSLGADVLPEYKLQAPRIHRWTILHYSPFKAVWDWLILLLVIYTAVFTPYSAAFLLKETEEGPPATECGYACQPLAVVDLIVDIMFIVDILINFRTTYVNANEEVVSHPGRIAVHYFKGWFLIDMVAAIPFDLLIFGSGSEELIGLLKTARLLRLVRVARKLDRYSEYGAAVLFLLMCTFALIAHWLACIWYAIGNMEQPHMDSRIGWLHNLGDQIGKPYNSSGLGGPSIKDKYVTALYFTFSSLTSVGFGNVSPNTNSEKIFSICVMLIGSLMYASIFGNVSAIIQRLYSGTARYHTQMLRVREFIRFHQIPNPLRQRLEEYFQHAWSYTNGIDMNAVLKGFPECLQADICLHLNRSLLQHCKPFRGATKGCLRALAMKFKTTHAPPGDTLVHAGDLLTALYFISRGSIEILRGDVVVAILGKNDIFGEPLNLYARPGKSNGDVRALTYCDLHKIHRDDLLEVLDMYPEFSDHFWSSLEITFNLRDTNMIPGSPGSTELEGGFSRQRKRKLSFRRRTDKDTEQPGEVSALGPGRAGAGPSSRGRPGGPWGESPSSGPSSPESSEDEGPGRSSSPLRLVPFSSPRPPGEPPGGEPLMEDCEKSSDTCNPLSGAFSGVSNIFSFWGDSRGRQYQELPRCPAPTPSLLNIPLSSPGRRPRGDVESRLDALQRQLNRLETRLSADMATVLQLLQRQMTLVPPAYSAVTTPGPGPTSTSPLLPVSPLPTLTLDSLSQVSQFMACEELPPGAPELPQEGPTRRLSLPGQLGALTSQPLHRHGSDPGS

[3] = Selectivity index, ratio of CC50 for cytotoxicity against CHO cells assessed as reduction in cell viability to IC50 for antiplasmodial activity against multidrug-sensitive Plasmodium falciparum NF54 assessed as reduction in parasite growth; type: toxicity, cell-based; conditions: hamster, read-out: Ratio CC50/IC50
[4] = system: Plasmodium falciparum; test: Antimalarial activity against asexual blood stage Plasmodium falciparum assessed as reduction in parasitemia by measuring log parasite reduction ratio at 10 times IC50; type: functional
[5] = system: Plasmodium falciparum; test: Antimalarial activity against asexual blood stage Plasmodium falciparum assessed as time required to show 99.9% reduction of parasitemia at 10 times IC50; type: functional
[6] = system: Plasmodium falciparum; test: Antimalarial activity against asexual ring stage of Plasmodium falciparum NF54 measured after 24 hrs by [3H]hypoxanthine incorporation assay; type: functional, organism-based
Outline: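 Tested on a synchronized asexual blood-stage culture of P. falciparum, with IC50 determined separately for the ring and the schizont stage.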

[7] = system: Plasmodium falciparum; test: Antiplasmodial activity against early ring-stage synchronized Plasmodium falciparum assessed as decrease in hemozoin formation after 32 hrs by Giemsa-staining based haemocytometric counting method; type: functional, organism-based
[8] = Cmax in Balb/C mouse at 20 mg/kg, po by LC-MS/MS analysis; type: ADME, organism-based; set-up: route oral, dose 20 mg/kg; conditions: in vivo
Outline: (§1)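 Healthy Balb/c mice dosed i.v. or orally. Parameters come from non-compartmental analysis of compound concentration over time. […] Clearance is blood clearance (CL_b).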

[9] = Tmax in Balb/C mouse at 20 mg/kg, po by LC-MS/MS analysis; type: ADME, organism-based; conditions: in vivo
Outline: (§2)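 Healthy Balb/c mice were given the compound i.v. or orally. Parameters come from non-compartmental analysis: AUC from 0 h to t_last, blood clearance, volume at steady state, terminal half-life, Tmax. Oral bioavailability F is derived from the i.v. and p.o. data.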

[10] = Terminal half life in Balb/C mouse at 2 mg/kg, iv by LC-MS/MS analysis; type: ADME, organism-based; conditions: in vivo, read-out: beta t1/2 (converted); outline: as §2
[11] = Clearance in Balb/C mouse blood at 2 mg/kg, iv by LC-MS/MS analysis; type: ADME, organism-based; conditions: whole blood; outline: as §1
[12] = Oral bioavailability in Balb/C mouse at 20 mg/kg by LC-MS/MS analysis; type: ADME, organism-based; conditions: in vivo; outline: as §2
[13] = Tmax in Plasmodium falciparum 3D70087/N9 infected NSG mouse at 1.5 mg/kg, po by LC-MS/MS analysis; type: ADME, organism-based; conditions: in vivo
Outline: (§3)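 P. falciparum-infected NSG mice received escalating single oral doses of 1.5, 5, 15, 50 and 100 mg/kg.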

[14] = Tmax in Plasmodium falciparum 3D70087/N9 infected NSG mouse at 15 mg/kg, po by LC-MS/MS analysis; type: ADME, organism-based; conditions: in vivo; outline: as §3
[15] = Tmax in Plasmodium falciparum 3D70087/N9 infected NSG mouse at 50 mg/kg, po by LC-MS/MS analysis; type: ADME, organism-based; conditions: in vivo; outline: as §3
[16] = Tmax in Plasmodium falciparum 3D70087/N9 infected NSG mouse at 100 mg/kg, po by LC-MS/MS analysis; type: ADME, organism-based; conditions: in vivo; outline: as §3
[17] = Cmax in Plasmodium falciparum 3D70087/N9 infected NSG mouse at 50 mg/kg, po by LC-MS/MS analysis; type: ADME, organism-based; set-up: route oral, dose 50 mg/kg; conditions: in vivo
Outline: (§4)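 Oral (PO) dosing of NSG (NODscidIL2Rγnull) mice infected with P. falciparum. Cmax and AUC0–24 are taken from the infected-mouse PK analysis and are also expressed divided by dose.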

[18] = Cmax in Plasmodium falciparum 3D70087/N9 infected NSG mouse at 100 mg/kg, po by LC-MS/MS analysis; type: ADME, organism-based; set-up: route oral, dose 100 mg/kg; conditions: in vivo; outline: as §4
[19] = AUC (0 to 24 hrs) in Plasmodium falciparum 3D70087/N9 infected NSG mouse at 1.5 mg/kg, po by LC-MS/MS analysis; type: ADME, organism-based; set-up: time < 24 hr, route oral, dose 1.5 mg/kg; conditions: in vivo; outline: as §4
[20] = AUC (0 to 24 hrs) in Plasmodium falciparum 3D70087/N9 infected NSG mouse at 5 mg/kg, po by LC-MS/MS analysis; type: ADME, organism-based; set-up: time < 24 hr, route oral, dose 5 mg/kg; conditions: in vivo; outline: as §4
[21] = AUC (0 to 24 hrs) in Plasmodium falciparum 3D70087/N9 infected NSG mouse at 100 mg/kg, po by LC-MS/MS analysis; type: ADME, organism-based; set-up: time < 24 hr, route oral, dose 100 mg/kg; conditions: in vivo; outline: as §4
[22] = AUC (0 to 24 hrs) in Plasmodium falciparum 3D70087/N9 infected NSG mouse at 200 mg/kg, po by LC-MS/MS analysis; type: ADME, organism-based; set-up: time < 24 hr, route oral, dose 200 mg/kg; conditions: in vivo; outline: as §4
[23] = Dose normalized Cmax in Plasmodium falciparum 3D70087/N9 infected NSG mouse at 5 mg/kg, po by LC-MS/MS analysis; type: ADME, organism-based; conditions: in vivo; outline: as §3
[24] = Dose normalized Cmax in Plasmodium falciparum 3D70087/N9 infected NSG mouse at 15 mg/kg, po by LC-MS/MS analysis; type: ADME, organism-based; conditions: in vivo; outline: as §4
[25] = Dose normalized Cmax in Plasmodium falciparum 3D70087/N9 infected NSG mouse at 100 mg/kg, po by LC-MS/MS analysis; type: ADME, organism-based; conditions: in vivo; outline: as §4
[26] = Dose normalized Cmax in Balb/c mouse at 20 mg/kg, po by LC-MS/MS analysis; type: ADME, organism-based; conditions: in vivo; outline: as §1
[27] = Dose normalized AUC (0 to 24 hrs) in Plasmodium falciparum 3D70087/N9 infected NSG mouse at 1.5 mg/kg, po by LC-MS/MS analysis; type: ADME, organism-based; conditions: in vivo; outline: as §4
[28] = Dose normalized AUC (0 to 24 hrs) in Plasmodium falciparum 3D70087/N9 infected NSG mouse at 5 mg/kg, po by LC-MS/MS analysis; type: ADME, organism-based; conditions: in vivo; outline: as §4
[29] = Dose normalized AUC (0 to 24 hrs) in Plasmodium falciparum 3D70087/N9 infected NSG mouse at 15 mg/kg, po by LC-MS/MS analysis; type: ADME, organism-based; conditions: in vivo; outline: as §4
[30] = Dose normalized AUC (0 to 24 hrs) in Plasmodium falciparum 3D70087/N9 infected NSG mouse at 100 mg/kg, po by LC-MS/MS analysis; type: ADME, organism-based; conditions: in vivo; outline: as §4
[31] = Dose normalized AUC (0 to 24 hrs) in Plasmodium falciparum 3D70087/N9 infected NSG mouse at 200 mg/kg, po by LC-MS/MS analysis; type: ADME, organism-based; conditions: in vivo; outline: as §4
[32] = Dose normalized AUC (0 to 24 hrs) in Balb/c mouse at 20 mg/kg, po by LC-MS/MS analysis; type: ADME, organism-based; conditions: in vivo; outline: as §1
[33] = system: Plasmodium falciparum; test: Antiplasmodial activity against early stage (I to III) Plasmodium falciparum NF54 gametocytes at 5 uM incubated for 48 hrs under hypoxia condition by luciferase reporter gene assay relative to control; type: functional
[34] = Drug metabolism in mouse blood assessed as oxidation and glucuronidation by LC-MS/MS analysis; type: ADME, tissue-based
[35] = Lipophilicity, log D of compound at pH 6; type: physicochemical; conditions: buffer
[36] = Tmax in Plasmodium falciparum 3D70087/N9 infected NSG mouse at 5 mg/kg, po by LC-MS/MS analysis; type: ADME, organism-based; conditions: in vivo; outline: as §3
[37] = Tmax in Plasmodium falciparum 3D70087/N9 infected NSG mouse po by LC-MS/MS analysis; conditions: in vivo

For `CN1CCN(CC2CCN(c3nccc4[nH]c(-c5cc(F)cc(F)c5)nc34)CC2)CC1`, the solubility thermodynamic at 20 h [1] was 200 µM (≈ 85.3 µg/mL), the IC50 [2] was over 30000 nM and the selectivity ratio [3] was 1040. The Ratio [4] was 4.9, the Time [5] was 31 h and the IC50 [6] was 27 nM. The Activity [7] was “Active”, the Cmax [8] was 1500 nM and the Tmax [9] was 1.7 h. The half-life [10] was 23.1 h, the clearance [11] was 20.2 mL/min/kg and the bioavailability [12] was 83%. For the same compound, the Tmax [13] was 1.5 h, the Tmax [14] was 6 h and the Tmax [15] was 12.5 h. It also gave a Tmax [16] of 1 h, a Cmax [17] of 2840 nM and a Cmax [18] of 6680 nM. It also gave an AUC [19] of 46 µM·min, an AUC [20] of 170 µM·min and an AUC [21] of 5142 µM·min. The AUC(0-t) at 24 h [22] was 51.7 µM·h, the Cmax/dose [23] was 0.03 µM·kg/mg and the Cmax/dose [24] was 0.05 µM·kg/mg. It also gave a Cmax/dose [25] of 0.07 µM·kg/mg, a Cmax/dose [26] of 0.08 µM·kg/mg and an AUC/dose [27] of 31 µM·kg·min/mg. For the same compound, the AUC/dose [28] was 34 µM·kg·min/mg, the AUC/dose [29] was 65 µM·kg·min/mg and the AUC/dose [30] was 51 µM·kg·min/mg. It also gave an AUC/dose [31] of 62 µM·kg·min/mg, an AUC/dose [32] of 60 µM·kg·min/mg and an inhibition at 5 µM [33] of under 50%. The Drug metabolism [34] was “Metabolite_Detected”, the logD [35] was 0.4 and the Tmax [36] was 2.5 h. The Tmax [37] was 4 h.
